According to ChEMBL document CHEMBL1125251, “4'-Hydroxy-3-methoxyflavones with potent antipicornavirus activity” (J Med Chem, 1991):
Values after ≈ are worked out from the molar mass of the structure shown. Active and inactive are the calls of the source. The calls are words filed in the database; no cut-off is given here.

Experiments:
Human rhinovirus sp. [1] = test: Antirhinovirus activity against rhinovirus serotype 29 which were grown on Ohio HeLa cells; format: functional
Human rhinovirus sp. [2] = test: Antirhinovirus activity against rhinovirus serotype 15 which were grown on Ohio HeLa cells; format: functional
Human rhinovirus sp. [3] = test: Antirhinovirus activity against rhinovirus serotype 59 which were grown on Ohio HeLa cells; format: functional
Human rhinovirus sp. [4] = test: Antirhinovirus activity against rhinovirus serotype 89 which were grown on Ohio HeLa cells; format: functional
Human rhinovirus sp. [5] = test: Antirhinovirus activity against rhinovirus serotype 41 which were grown on Ohio HeLa cells; format: functional
Human rhinovirus sp. [6] = test: Antirhinovirus activity against rhinovirus serotype 70 which were grown on Ohio HeLa cells; format: functional
Human rhinovirus sp. [7] = test: Antirhinovirus activity against rhinovirus serotype 2 which were grown on Ohio HeLa cells; format: functional
Human rhinovirus sp. [8] = test: Antirhinovirus activity against rhinovirus serotype 39 which were grown on Ohio HeLa cells; format: functional
Human rhinovirus sp. [9] = test: Antirhinovirus activity against rhinovirus serotype 85 which were grown on Ohio HeLa cells; format: functional
Human rhinovirus sp. [10] = test: Antirhinovirus activity against rhinovirus serotype 14 which were grown on Ohio HeLa cells; format: functional
Human rhinovirus sp. [11] = test: Antirhinovirus activity against rhinovirus serotype 9 which were grown on Ohio HeLa cells; format: functional
Human rhinovirus sp. [12] = test: Antirhinovirus activity against rhinovirus serotype 63 which were grown on Ohio HeLa cells; format: functional
Enterovirus C [13] = test: The ratio of the poliovirus viral titer of the virus control (reduction factor) to the viral titer in the presence of the maximal non-toxic dose (RF MNTD); format: functional
Outline: (§1)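 Poliovirus type 1 Brunhilde 1A/S3 in Vero monolayers. Serial 10-fold virus dilutions adsorbed 1 h at 37 °C, then serial 2-fold compound dilutions were added. Incubated at 37 °C and scored for CPE by light microscopy, with a 3-day readout. Titer reduction is control/treated TCD50/mL. ED99 is the minimum concentration inhibiting 99% of virus. Virus, cell and compound controls were included.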

[14] = Therapeutic Index measured as the ratio of CyD50(polio) / ED99(polio) values; format: organism-based; conditions: enterovirus c; read-out: Therapeutic index 99
Outline: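 TI99 = CyD50/ED99 for poliovirus. ED99 came from end-point titration in Vero cells at 37 °C over 3 days. CyD50 came from Vero cell growth: 10⁶ cells were given serial 2-fold compound dilutions in quadruplicate for 6 days at 37 °C, then trypsinized, counted and reseeded, repeated five times. Generation time was calculated per concentration.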

[15] = Cytotoxic dose at which 50% growth of normal cells is inhibited; format: cell-based; conditions: chlorocebus sabaeus, Vero cells; read-out: CyD50
Outline: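 Cell-growth cytotoxicity in Vero cells or human skin fibroblasts. Serial 2-fold dilutions in M-199 with 6% newborn calf serum were added in quadruplicate to 10⁶ cells and held 6 days at 37 °C. Cells were trypsinized, counted and reseeded with compound, repeated five times. Generation time was calculated per concentration. CyD50 = lowest concentration at least doubling generation time versus untreated cells.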

Enterovirus C [16] = test: Minimum drug concentration at which 99% of the polio virus is inhibited; format: functional; outline: as §1
Human rhinovirus sp. [17] = test: Cytotoxic dose at which 50% growth of normal cells is inhibited against rhino virus infection.; format: functional
Outline: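 Human skin fibroblasts, 10⁶ cells per flask, given serial 2-fold dilutions in quadruplicate in M-199 with 6% newborn calf serum and held 6 days at 37 °C. Cells were trypsinized, counted in a chamber and reseeded with compound over five repeat cycles. CyD50 = lowest concentration at least doubling cell generation time relative to untreated control.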

Enterovirus C [18] = test: Maximal non-toxic dose (MNTD) that shows antiviral activity.; format: functional
Outline: (§2)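 End-point titration. Poliovirus type 1 Brunhilde was run in Vero cells at 37 °C with a 3-day read. Rhinovirus 15 was run in human skin fibroblasts at 33 °C with a 7-day read. Monolayers got serial 10-fold virus dilutions and adsorbed 1 h at 37 °C, then serial 2-fold compound dilutions (DMSO stock in maintenance medium). CPE was read by light microscopy. RF = control titer (TCD50/mL) / titer at maximal nontoxic dose.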

Human rhinovirus sp. [19] = test: Minimum drug concentration at which 99% of the rhino virus is inhibited; NA= not active; format: functional, organism-based
Outline: (§3)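 End-point titration with rhinovirus type 15 on human skin fibroblast monolayers. Cells were infected with serial 10-fold virus dilutions and allowed 1 h adsorption at 37 °C. Serial 2-fold compound dilutions were then added and plates incubated at 33 °C. CPE was read daily by light microscopy for at least 1 week, titres as TCD50/mL. ED99 = minimum concentration inhibiting 99% of virus.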

Rattus norvegicus [20] = species on record: Rattus norvegicus; test: Mutagenicity evaluated by calculating number of revertants using Salmonella Typhimurium strain TA 98 (0.25 mg/plate) without S9 mix from rat liver; format: functional
Outline: (§4)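 Ames plate incorporation assay with Salmonella typhimurium TA98 or TA100, without S9, at 0.25 mg/plate. Revertants per plate were counted on duplicate plates per dose. Quercetin was the standard mutagen.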

Rattus norvegicus [21] = species on record: Rattus norvegicus; test: Mutagenicity evaluated by calculating number of revertants using Salmonella Typhimurium strain TA 100 (0.25 mg/plate) without S9 mix from rat liver according to the plate incorporation assay.; format: functional; outline: as §4
Rattus norvegicus [22] = species on record: Rattus norvegicus; test: Mutagenicity evaluated by calculating number of revertants using Salmonella Typhimurium strain TA 100 (0.25 mg/plate) with S9 mix from rat liver; format: functional
Outline: (§5)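 Ames plate incorporation assay with Salmonella typhimurium TA 98 or TA 100, with or without rat liver S9 (20 µL S9 per plate). S9 came from male Wistar rats induced with phenobarbital (0.1% in drinking water) plus β-naphthoflavone (80 mg/kg ip on day 5 in corn oil), fasted 24 h and killed on day 7. Revertants per plate counted on duplicate plates per dose.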

Rattus norvegicus [23] = species on record: Rattus norvegicus; test: Mutagenicity evaluated by calculating number of revertants using Salmonella Typhimurium strain TA 100 (2.5 mg/plate) without S9 mix from rat liver; format: functional; outline: as §5
Rattus norvegicus [24] = species on record: Rattus norvegicus; test: Mutagenicity evaluated by calculating number of revertants using Salmonella Typhimurium strain TA 98 (2.5 mg/plate) without S9 mix from rat liver according to the plate incorporation assay.; format: functional; outline: as §5
Enterovirus C [25] = test: Minimal dose which produces titer reduction at 10 ug/mL (mD RF10e3); format: functional
Rattus norvegicus [26] = species on record: Rattus norvegicus; test: Mutagenicity evaluated by calculating number of revertants using Salmonella Typhimurium strain TA 100 (2.5 mg/plate) with S9 mix from rat liver; format: functional; outline: as §5
Rattus norvegicus [27] = species on record: Rattus norvegicus; test: Compound was evaluated for the mutagenicity by calculating number of revertants using Salmonella Typhimurium strain TA 98 (0.25 mg/plate) with S9 mix from rat liver; format: functional; outline: as §5
Rattus norvegicus [28] = species on record: Rattus norvegicus; test: Compound was evaluated for the mutagenicity by calculating number of revertants using Salmonella Typhimurium strain TA 98 (2.5 mg/plate) with S9 mix from rat liver; format: functional; outline: as §5
[29] = Therapeutic Index measured as the ratio of CyD50 (rhino) / ED99 (rhino) values.; conditions: read-out: Therapeutic index 99
Outline: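 TI99 = CyD50/ED99 for rhinovirus 15. ED99 came from end-point titration in human skin fibroblasts at 33 °C over 7 days. CyD50 came from fibroblast growth: 10⁶ cells were given serial 2-fold compound dilutions in quadruplicate for 6 days at 37 °C, then counted and reseeded, repeated five times. Generation time was calculated per concentration.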

Human rhinovirus sp. [30] = test: Minimum drug concentration at which 99% of the rhino virus is inhibited.; format: functional; outline: as §3
Enterovirus C [31] = test: The ratio of the viral titer of the virus control (reduction factor) to the viral titer in the presence of the maximal non-toxic dose (RF MNTD) of the compound; format: functional; outline: as §2
Enterovirus C [32] = test: Minimum drug concentration at which 99% of the polio virus is inhibited; NA= Not active; format: functional, organism-based; outline: as §1

Row | Compound | MIC50 (Human rhinovirus sp. [1]) [mg/L] | MIC50 (Human rhinovirus sp. [2]) [mg/L] | MIC50 (Human rhinovirus sp. [3]) [mg/L] | MIC50 (Human rhinovirus sp. [4]) [mg/L] | MIC50 (Human rhinovirus sp. [5]) [mg/L] | MIC50 (Human rhinovirus sp. [7]) [mg/L] | MIC50 (Human rhinovirus sp. [8]) [mg/L] | MIC50 (Human rhinovirus sp. [10]) [mg/L] | MIC50 (Human rhinovirus sp. [11]) [mg/L] | Reduction factor (Enterovirus C [13]) | selectivity ratio [14] | CC50 [15] [mg/L] | ED99 (Enterovirus C [16]) [µg/mL] | CyD50 (Human rhinovirus sp. [17]) [µg/mL] | Max non-toxic dose (Enterovirus C [18]) [µg/mL] | Minimal dose (Enterovirus C [25]) [µg/mL] | also measured
1 | N=C(N)N [GUANIDINE] | > 64 | 438 (≈ 7410 µM) | 350 (≈ 5920 µM) | 1000 (≈ 16900 µM) | 1000 (≈ 16900 µM) | > 64 | 109 (≈ 1850 µM) | 7 (≈ 118 µM) | 375 (≈ 6350 µM) |  |  |  |  |  |  |  | MIC50 (Human rhinovirus sp. [6]): 6 mg/L (≈ 102 µM); MIC50 (Human rhinovirus sp. [9]): 750 mg/L (≈ 12700 µM); MIC50 (Human rhinovirus sp. [12]): 500 mg/L (≈ 8460 µM)
2 | CCOc1c(-c2ccc(O)cc2)oc2cc(C)ccc2c1=O |  |  |  |  |  |  |  |  |  | 1 | < 1 | 25 (≈ 84.4 µM) | >25 | 25 | 25 |  | ED99 (Human rhinovirus sp. [19]): inactive
3 | COc1c(-c2ccc(O)cc2)oc2cc(O)c(C)c(C)c2c1=O | 0.078 (≈ 0.25 µM) | 0.088 (≈ 0.282 µM) | 0.016 (≈ 0.0512 µM) | 0.5 (≈ 1.6 µM) | 0.088 (≈ 0.282 µM) | 0.044 (≈ 0.141 µM) | 0.088 (≈ 0.282 µM) | 0.072 (≈ 0.231 µM) | 0.156 (≈ 0.499 µM) | 1000000 | > 1000 | > 100 | 0.1 | 100 | >100 | <2.5 | Revertants/plate (Rattus norvegicus [20]): 12; Revertants/plate (Rattus norvegicus [21]): 110; Revertants/plate (Rattus norvegicus [22]): 103; Revertants/plate (Rattus norvegicus [23]): 85; Revertants/plate (Rattus norvegicus [24]): 10; Revertants/plate (Rattus norvegicus [26]): 94; Revertants/plate (Rattus norvegicus [27]): 20; MIC50 (Human rhinovirus sp. [9]): 0.076 mg/L (≈ 0.243 µM); Revertants/plate (Rattus norvegicus [28]): 9; selectivity ratio [29]: > 200; ED99 (Human rhinovirus sp. [30]): 0.5 µg/mL; MIC50 (Human rhinovirus sp. [12]): 0.074 mg/L (≈ 0.237 µM)
4 | O=c1c(O)c(-c2ccc(O)c(O)c2)oc2cc(O)cc(O)c12 [QUERCETIN] |  |  |  |  |  |  |  |  |  |  |  |  |  |  |  |  | Revertants/plate (Rattus norvegicus [20]): 1100; Revertants/plate (Rattus norvegicus [21]): 589
5 | COc1c(-c2ccc(O)cc2)oc2ccc(N)cc2c1=O |  |  |  |  |  |  |  |  |  |  | 2 | 10 (≈ 35.3 µM) | 5 |  | 10 | 10 | Reduction factor (Enterovirus C [31]): 10000
6 | COc1cc(C)c2c(=O)c(OC)c(-c3ccc(O)cc3)oc2c1 | 0.175 (≈ 0.56 µM) | 0.4 (≈ 1.28 µM) | 3 (≈ 9.61 µM) | 0.2 (≈ 0.64 µM) | 0.375 (≈ 1.2 µM) | 2.4 (≈ 7.68 µM) | 12 (≈ 38.4 µM) | 10.8 (≈ 34.6 µM) | 0.2 (≈ 0.64 µM) | 100000 | 50 | 50 (≈ 160 µM) | 1 | 50 | 25 | 0.5 | MIC50 (Human rhinovirus sp. [6]): 5 mg/L (≈ 16 µM); selectivity ratio [29]: 2; ED99 (Human rhinovirus sp. [30]): 25 µg/mL
7 | Cc1ccc2c(=O)c(OC(C)C)c(-c3ccc(O)cc3)oc2c1 |  |  |  |  |  |  |  |  |  |  |  | 2 (≈ 6.44 µM) |  | 2 |  |  | ED99 (Human rhinovirus sp. [19]): inactive
8 | COc1cc(-c2oc3cc(O)c(OC)c(O)c3c(=O)c2OC)ccc1O |  |  |  |  |  |  |  |  |  | 10000 |  | 1 (≈ 2.78 µM) |  |  | 10 | 1 | ED99 (Enterovirus C [32]): inactive
9 | COc1ccc(-c2oc3c(OC)cccc3c(=O)c2OC)cc1 |  |  |  |  |  |  |  |  |  | 1 |  | > 200 |  |  | 100 |  | ED99 (Enterovirus C [32]): inactive
